Measured values from different studies.
Lines come from different studies, so protocols differ.
MALT1: Mucosa-associated lymphoid tissue lymphoma translocation protein 1 (MALT1, Homo sapiens, UniProt Q9UDY8)
WNK1: Serine/threonine-protein kinase WNK1 (WNK1, Homo sapiens, UniProt Q9H4A3)
CDK15: Cyclin-dependent kinase 15 (CDK15, Homo sapiens, UniProt Q96Q40)

| SMILES | target | test | setting | measurement | value |
| --- | --- | --- | --- | --- | --- |
| CC(C)[C@H](NC(=O)OCc1ccccc1)C(=O)N[C@@H](CCCN=C(N)N)C(=O)N1CCC[C@H]1C(=O)N[C@@H](CCCN=C(N)N)C(=O)CF | MALT1 | enzyme activity, inhibitor | 10 nM | inhibition | 56% |
| Nc1ncc(-c2nc(N3CCOCC3)nc(N3CCOCC3)n2)c(C(F)F)n1 | WNK1 | binding, competition with immobilised ligand | 10 µM | remaining binding | 57% |
| CN(CCN1CCC(OC(=O)Nc2ccccc2-c2ccccc2)CC1)C(=O)c1ccc(CN2CCC(C(N)=O)CC2)cc1 | Endothelin-1 receptor (EDNRA, Homo sapiens, UniProt P25101) | ligand displacement, radioligand | 1 µM | inhibition | 23% |
| CCCCCn1nc(C(=O)N[C@H](C(N)=O)C(C)C)c2ccccc21 | Cannabinoid receptor 1 (CNR1, Homo sapiens, UniProt P21554) | calcium signal, agonist, fluorescence |  | Emax | 116% |
| Cc1nn(C)cc1-c1nc2c(N3CCN(Cc4ccc(Cl)cc4)CC3)c(Cl)cnc2[nH]1 | Phosphatidylinositol 4-phosphate 3-kinase C2 domain-containing subunit beta (PIK3C2B, Homo sapiens, UniProt O00750) | binding, competition with immobilised ligand | 1 µM | remaining binding | 100% |
| COc1cc(Cl)c(C(=O)N[C@@H](CN[C@H]2CC[C@@H](N)CC2)Cc2ccc(C#N)cc2)cc1-c1ccc(CN[C@H](C)c2ccc(C)cc2)o1 | Serine/threonine-protein kinase Nek3 (NEK3, Homo sapiens, UniProt P51956) | enzyme activity, inhibitor | 1 µM | remaining activity | 107% |
| O=[N+]([O-])c1cccc2[nH]c(CNc3nc(N4CCOCC4)nc4c3ncn4-c3ccsc3)nc12 | CDK15 | binding, competition with immobilised ligand | 10 µM | binding vs control | 47% |
| CN(C)C(=O)COC(=O)Cc1ccc(OC(=O)c2ccc(NC(=N)N)cc2)cc1 | MALT1 | enzyme activity, inhibitor | 10 µM | inhibition | 48% |
| COc1ncccc1-c1cnn2ccc(N3CCN(C(=O)OC(C)C)CC3)nc12 | WNK1 | binding, competition with immobilised ligand | 1 µM | remaining binding | 74% |
| CCN(CC)CCCC[C@H](NC(=O)[C@H](CC(C)C)NC(=O)[C@H](C)NC(=O)[C@H](Cc1ccccc1)NC(=O)c1ccc(C(C)(C)C)cc1)C(=O)N[C@@H](CO)C(=O)OC | ATPase family AAA domain-containing protein 2B (ATAD2B, Homo sapiens, UniProt Q9ULI0) | thermal stability, DSF | 25 µM | ΔTm | 0 °C |
| C[C@@H](NC(=O)[C@@H](N)Cc1ccc(O)cc1)C(=O)N[C@@H](Cc1ccccc1)C(=O)NCC(=O)N[C@@H](Cc1ccc(O)cc1)C(=O)N1CCC[C@H]1C(=O)N[C@@H](CCCCN)C(=O)N[C@@H](CSC1CC(=O)N(CCCCCNC(=O)c2ccc(C3=c4cc5c(cc4Oc4cc6c(cc43)C(CS(=O)(=O)[O-])=CC(C)(C)N6C)=[N+](C)C(C)(C)C=C5CS(=O)(=O)O)c(C(=O)O)c2)C1=O)C(N)=O (stereo partly shown) | Mu-type opioid receptor (Oprm1, Mus musculus, UniProt P42866) | binding |  | koff | 0.068 s⁻¹ |
| Fc1cccc(-n2cnc3c(NCc4nc5c(F)c(F)ccc5[nH]4)nc(N4CCOCC4)nc32)c1 | CDK15 | binding, competition with immobilised ligand | 10 µM | binding vs control | 20% |
| [H]/N=C(/N)c1ccc(NCc2nc3cc(C(=O)N(CCC(=O)O)c4ccccn4)ccc3n2C)cc1 | Vitamin K-dependent protein C (PROC, Homo sapiens, UniProt P04070) | enzyme activity, inhibitor | 0.2 µM | inhibition | 16% |
